Assay results reported in article PMC4091826 (Molecular Biology of the Cell, 2014).
No end group written: not given here.

What was measured:
human mtHsp70 [1] = assay: Single-turnover basal ATPase assay, human mtHsp70; assay type: biochemical; conditions: 25°C, buffer A, versus wild type, Figure 1C
Procedure, shortened: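 Purified protein (100 μg) was loaded on ice for 3 min with 50 μM ATP and 25 μCi [γ-32P]ATP in buffer A (25 mM HEPES-KOH pH 7.5, 100 mM KCl, 10 mM Mg(OAc)2). Complexes were isolated immediately on Sephadex G50 and frozen in liquid nitrogen; they contained 1 μM protein. Hydrolysis was then run at 25°C in buffer alone, without stimulators.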

human mtHsp70 [2] = assay: Stimulation of ATPase activity by P5 peptide, human mtHsp70; assay type: biochemical; conditions: 250-fold molar excess of P5; Figure 1D
Procedure, shortened: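 Human mtHsp70[ATP] complexes were formed by incubating 100 μg protein with 50 μM ATP and 25 μCi [γ-32P]ATP on ice for 3 min in buffer A (25 mM HEPES-KOH pH 7.5, 100 mM KCl, 10 mM Mg(OAc)2). Complexes were isolated by Sephadex G50 (1 μM protein) and snap-frozen. Single-turnover hydrolysis was run at 25°C in buffer A, either alone (basal) or with P5 peptide.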

human mtHsp70 [3] = conditions: ref Goswami et al., 2010; cited from earlier work
human mtHsp70 [4] = conditions: versus wild type; ref Goswami et al., 2010; cited from earlier work
[5] = biological target: T1, Ssc1 (yeast mtHsp70), wild type, hexahistidine-tagged, purified (S. cerevisiae, UniProt P0CS90 24-654); assay: fluorescence polarisation
[6] = biological target: T2, Ssc1 E467A, hexahistidine-tagged, purified (S. cerevisiae, UniProt P0CS90 24-654, E467A); assay: fluorescence polarisation
[7] = biological target: T1, Ssc1 (yeast mtHsp70), wild type, …; assay: fluorescence polarisation; remark: listed apart in the source
[8] = biological target: T2, Ssc1 E467A, hexahistidine-tagged, …; assay: fluorescence polarisation; remark: listed apart in the source
[9] = biological target: human mtHsp70, wild type, hexahistidine-tagged, purified (human, UniProt P38646 47-679); assay: fluorescence polarisation
Sequence of human mtHsp70, wild type, hexahistidine-tagged, purified (P38646 47-679): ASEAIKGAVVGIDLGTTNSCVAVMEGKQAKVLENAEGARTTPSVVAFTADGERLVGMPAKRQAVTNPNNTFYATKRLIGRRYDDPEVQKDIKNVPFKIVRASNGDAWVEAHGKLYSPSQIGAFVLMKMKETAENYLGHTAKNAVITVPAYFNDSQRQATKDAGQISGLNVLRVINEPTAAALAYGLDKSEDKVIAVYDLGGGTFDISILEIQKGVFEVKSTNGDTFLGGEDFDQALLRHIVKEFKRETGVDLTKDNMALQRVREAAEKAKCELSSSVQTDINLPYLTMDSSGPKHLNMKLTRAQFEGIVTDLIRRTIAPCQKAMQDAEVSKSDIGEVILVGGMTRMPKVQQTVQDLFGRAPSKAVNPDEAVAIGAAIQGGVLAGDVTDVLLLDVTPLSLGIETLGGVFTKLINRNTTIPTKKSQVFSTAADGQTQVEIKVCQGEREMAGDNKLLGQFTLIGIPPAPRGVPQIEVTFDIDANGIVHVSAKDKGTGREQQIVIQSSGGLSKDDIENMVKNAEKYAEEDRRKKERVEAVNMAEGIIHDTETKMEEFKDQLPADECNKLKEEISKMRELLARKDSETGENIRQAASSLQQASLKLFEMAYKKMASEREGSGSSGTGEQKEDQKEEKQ

[10] = biological target: T1, Ssc1 (yeast mtHsp70), wild type, …; assay: fluorescence polarisation; remark: listed apart in the source
Target sequence in this assay (P0CS90 24-654): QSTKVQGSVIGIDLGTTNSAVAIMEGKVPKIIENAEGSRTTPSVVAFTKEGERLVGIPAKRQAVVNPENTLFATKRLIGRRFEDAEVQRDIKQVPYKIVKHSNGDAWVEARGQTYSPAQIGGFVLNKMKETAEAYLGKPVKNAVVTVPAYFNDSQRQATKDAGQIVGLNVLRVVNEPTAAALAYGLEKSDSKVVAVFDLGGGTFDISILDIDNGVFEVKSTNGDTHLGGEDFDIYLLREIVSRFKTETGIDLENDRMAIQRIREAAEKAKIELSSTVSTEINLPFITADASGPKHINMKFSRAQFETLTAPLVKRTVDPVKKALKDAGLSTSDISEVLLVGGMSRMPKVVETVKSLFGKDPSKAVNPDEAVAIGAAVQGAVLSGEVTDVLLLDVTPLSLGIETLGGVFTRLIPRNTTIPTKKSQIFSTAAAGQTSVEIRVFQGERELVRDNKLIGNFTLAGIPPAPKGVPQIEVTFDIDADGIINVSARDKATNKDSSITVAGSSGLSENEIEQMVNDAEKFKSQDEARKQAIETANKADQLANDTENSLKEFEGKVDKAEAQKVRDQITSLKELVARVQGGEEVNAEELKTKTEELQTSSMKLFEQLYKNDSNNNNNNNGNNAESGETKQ

[11] = biological target: T2, Ssc1 E467A, hexahistidine-tagged, …; assay: fluorescence polarisation; remark: listed apart in the source
Ssc1 D411R, purified = Ssc1 D411R, purified (S. cerevisiae, UniProt P0CS90 24-654, D411R); assay: fluorescence polarisation
[12] = biological target: Ssc1 E467A-D411R, purified (S. cerevisiae, UniProt P0CS90 24-654, D411R | E467A); assay: fluorescence polarisation
Ssc1 [13] = assay: Single-turnover basal ATPase assay, Ssc1; assay type: biochemical, S. cerevisiae; conditions: 25°C, buffer A, versus wild type
mitochondrial mass = assay: Mitochondrial mass estimation by 10-N-nonyl acridine orange flow cytometry; assay type: cell-based, S. cerevisiae; conditions: in comparison to wild type; Figure 6E
Procedure, shortened: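 Per strain, cells equal to 0.2 OD at A600 were stained with 10-N-nonyl acridine orange, a cardiolipin-binding dye, and analysed by flow cytometry to estimate total mitochondrial mass.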

Ssc1 [14] = assay: ATP-induced substrate release by fluorescence anisotropy, Ssc1; assay type: biochemical, S. cerevisiae; conditions: 2.5 mM ATP, 5 μM Ssc1[F-P5], anisotropy decrease up to 5 min
Ssc1 [15] = assay: Limited proteolytic cleavage by trypsin; assay type: biochemical, S. cerevisiae; conditions: 1:100 (wt/wt) trypsin, 25°C, SDS-PAGE
Cytb2(47)-DHFR = assay: In vitro import kinetics of Cytb2; assay type: biochemical, S. cerevisiae; conditions: isolated mitochondria, 37°C preincubation; Figure 6, C and D
Procedure, shortened: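 Saturating purified precursor plus 8 mM each ATP and NADH added. Time points stopped with valinomycin, then proteinase K (quenched with PMSF). Anti-DHFR immunoblot; intermediate form plotted over time, maximum wild-type import set as 100%.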

yeast cells = assay: Growth phenotype; assay type: cell-based, S. cerevisiae; conditions: minimal medium or 5-FOA medium, serial dilutions
[16] = tested on: fluorescein-labeled P5 peptide (F-P5); assay: Fluorescence anisotropy equilibrium binding of F-P5 peptide to Ssc1 proteins; conditions: F-P5, versus wild type
Tim44 = assay: Coimmunoprecipitation of Ssc1 with Tim44; assay type: binding, S. cerevisiae; conditions: mitochondrial lysates, anti-Ssc1, presence or absence of 1 mM ATP; Figure 6A
Hsp60 = Hsp60 precursor accumulation assay; assay type: cell-based, S. cerevisiae; conditions: shift to 37°C for 2 h, immunoblot; Figure 6B
Procedure, shortened: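 Yeast strains were grown in YPD at 28°C to early log phase, then shifted to 37°C for 2 h. Cells equivalent to 2 OD A600 were taken before and after the shift and lysed in 0.1 N NaOH. Whole-cell extracts were run on SDS–PAGE and immunoblotted for Hsp60 to detect its precursor (p) and mature (m) forms.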

## mtHsp70Q488A
Human mtHsp70 [1]
  fold enhancement in basal ATPase activity: 2.75 fold
Human mtHsp70 [2]
  stimulation of ATPase activity by P5 substrate peptide, in words: marked decrease in stimulation of ATPase activity by P5 substrate peptide

## mtHsp70G489E
Human mtHsp70 [3]
  loss in stimulation of ATPase activity by peptide substrates: 70%
Human mtHsp70 [2]
  stimulation of ATPase activity by P5 substrate peptide, in words: marked decrease in stimulation of ATPase activity by P5 substrate peptide
Human mtHsp70 [4]
  elevated basal rate of ATP hydrolysis: fivefold elevated

B1: fluorescein-labeled P5 peptide (peptide)
peptide: CALLLSAPRR
modifications: also: fluorescein label, position not given here
[5]
  kon: 14000 M⁻¹ s⁻¹
[6]
  kon: 3400 M⁻¹ s⁻¹
[7]
  koff: 0.0023 ± 3.47e-05 s⁻¹
[8]
  koff: 0.0039 ± 0.000131 s⁻¹
[9]
  binding result: binds
[10]
  Kd: 200 ± 37 nM
[11]
  Kd: 1750 ± 269 nM
Ssc1 D411R, purified
  binding result: binds
[12]
  binding result: binds

B2: E467A (protein)
chain: QSTKVQGSVIGIDLGTTNSAVAIMEGKVPKIIENAEGSRTTPSVVAFTKEGERLVGIPAKRQAVVNPENTLFATKRLIGRRFEDAEVQRDIKQVPYKIVKHSNGDAWVEARGQTYSPAQIGGFVLNKMKETAEAYLGKPVKNAVVTVPAYFNDSQRQATKDAGQIVGLNVLRVVNEPTAAALAYGLEKSDSKVVAVFDLGGGTFDISILDIDNGVFEVKSTNGDTHLGGEDFDIYLLREIVSRFKTETGIDLENDRMAIQRIREAAEKAKIELSSTVSTEINLPFITADASGPKHINMKFSRAQFETLTAPLVKRTVDPVKKALKDAGLSTSDISEVLLVGGMSRMPKVVETVKSLFGKDPSKAVNPDEAVAIGAAVQGAVLSGEVTDVLLLDVTPLSLGIETLGGVFTRLIPRNTTIPTKKSQIFSTAAAGQTSVEIRVFQGARELVRDNKLIGNFTLAGIPPAPKGVPQIEVTFDIDADGIINVSARDKATNKDSSITVAGSSGLSENEIEQMVNDAEKFKSQDEARKQAIETANKADQLANDTENSLKEFEGKVDKAEAQKVRDQITSLKELVARVQGGEEVNAEELKTKTEELQTSSMKLFEQLYKNDSNNNNNNNGNNAESGETKQ
Ssc1 [13]
  fold increase in basal ATPase activity: 4.85 fold
Mitochondrial mass
  reduction in mitochondrial mass: 30%
Ssc1 [14]
  substrate (peptide) release upon ATP addition: ~38%
Ssc1 [15]
  trypsin cleavage pattern, in words: the 30-kDa bands were very unstable and rapidly degraded further into smaller-sized fragments
Cytb2(47)-DHFR
  rate of precursor translocation into mitochondria, in words: impairment in translocation rate
Yeast cells
  growth phenotype, in words: viable at 30 °C but displayed temperature sensitivity at 34 and 37 °C
[16]
  fold reduced affinity for the substrate vs wild type: ~8.6 fold
Tim44
  interaction with Tim44, in words: interacted negligibly with Tim44 even in the absence of ATP
Hsp60
  Hsp60 precursor accumulation, in words: significant levels of Hsp60 precursor form as compared with wild type
